A selection: hits, their analogues and other compounds. The true share with any hit is near 4.3%.
CHO parental Ca: counter-screen: ATP calcium response change in parental CHO cells; parental CHO-K1, ATP-induced calcium, Fluo-8 fluorescence; inhibition, % at 5.6 µM; 330,000 compounds, 0.63% hits; AID 463079;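 active = inhibition above that plate's mean sample inhibition plus 3 SD, cut at about 26% in these data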
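material = parental CHO cells | also added = ATP as calcium-mobilizing challenge | dosing = single point at 5.6 µM | detection = intracellular calcium via Fluo-8 no-wash fluorescent dye | read-out = % inhibition | benchmarks = low control ATP plus DMSO, high control DMSO only | repeats = one well per compound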
TAAR1 ag: agonists of human TAAR1. AID 624467. Q96RJ0. activation, % at 3 µM. CHO RD-HGA16 TAAR1, Fluo-8 calcium fluorescence; vehicle wells 0%, saturating PEA agonist 100%. 360,000 compounds, 0.99% hits;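 active = activation above the mean activation of all test compounds in the run plus 3 SD, cut at about 38% in these data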
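Signal – calcium-sensitive Fluo-8 signal, excitation 470-495, emission 515-575 nm · System – RD-HGA16 (CHO) cells co-expressing Gα16 and hTAAR1 · Incubation – 17-24 h seeding, 75 min 37 °C dye, 30 min RT · Compound dosing – 3 µM single concentration · Repeats – no replicates (n 1)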
TAAR1 antag: antagonists of human TAAR1; 360,000 compounds, 1.5% hits; Q96RJ0; inhibition, % at 3 µM; CHO RD-HGA16 TAAR1, Fluo-8 calcium fluorescence, antagonist;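 active = inhibition above a per-plate cutoff, the mean inhibition of test compounds on that plate plus 3 SD, cut at about 49% in these data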
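System: CHO RD-HGA16 cells bearing hTAAR1. Reagent: EC80 β-phenethylamine stimulus. Schedule: seeding 17-24 h prior, 75-min 37 °C, 30-min RT dye loading. Signal: Fluo-8 intracellular calcium dye fluorescence, real-time kinetic reads. Read-out: % inhibition from peak post-agonist over basal fluorescence ratio. Benchmarks: vehicle wells and EC80 agonist wells. Replicates: n of 1.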
OX1R antag-1: human HCRTR1 antagonism; 330,000 compounds, 0.43% hits; AID 434989; CHO/OX1R cells, Fluo-8 calcium fluorescence, orexin A; inhibition, % at 5 µM; O43613;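 active = inhibition above its plate's threshold, mean inhibition of all tested compounds on the plate plus 3 SD, cut at about 37% in these data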
Target sequence (O43613 whole entry, looked up): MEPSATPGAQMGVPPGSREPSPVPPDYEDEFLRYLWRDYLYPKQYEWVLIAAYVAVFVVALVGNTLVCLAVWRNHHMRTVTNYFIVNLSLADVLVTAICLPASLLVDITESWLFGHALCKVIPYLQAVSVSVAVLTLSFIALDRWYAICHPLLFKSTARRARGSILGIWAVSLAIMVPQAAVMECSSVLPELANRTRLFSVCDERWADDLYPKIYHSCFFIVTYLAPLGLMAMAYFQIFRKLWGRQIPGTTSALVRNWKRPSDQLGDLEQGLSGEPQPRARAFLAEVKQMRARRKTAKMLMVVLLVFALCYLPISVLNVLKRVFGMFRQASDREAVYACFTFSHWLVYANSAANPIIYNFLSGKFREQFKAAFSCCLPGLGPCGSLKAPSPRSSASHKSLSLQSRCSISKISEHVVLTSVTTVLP
OX1R antag-2: blocks the human orexin 1 receptor; OX1R-expressing cells, FRET antagonist read-out; inhibition, % at 6.6 µM; O43613; 330,000 compounds, 1.8% hits; in the data active = inhibition mostly above about 38%, no sharp cut-off; inactive = mostly below about 40%
GalR3 antagonist: antagonists of human GalR3; AID 651719; 360,000 compounds, 0.44% hits; HEK293 GalR3-CNG cAMP membrane potential fluorescence; galR3 body fused to GalR1 C-terminus; inhibition, % at 3 µM;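 active = inhibition above the screen-wide average plus 3 SD, cut at about 13% in these data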;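 note: forskolin and galanin both at EC90 stimulate the cells; cAMP rise reported by CNG channel membrane potential dye signal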
A number is an active result; 0 = inactive; - = no result given.

SMILES	CHO parental Ca	TAAR1 ag	TAAR1 antag	OX1R antag-1	OX1R antag-2	GalR3 antagonist
CCOc1ccc(CN2CCNC(=O)C2CC(=O)NCCc2ccccn2)cc1 (stereo not drawn)	0	0	0	0	0	0
O=C1C2C3C=CC(CO)(O3)C2C(=O)N1c1ccc(-c2ccccc2)cc1 (stereo not drawn)	60.7	-	-	0	0	-
C[C@@H]1CN([C@@H](C)CO)C(=O)c2cccc(NS(C)(=O)=O)c2O[C@H]1CN(C)C(=O)Nc1ccc(F)cc1	0	0	0	0	0	0
C[C@@H]1CN([C@@H](C)CO)S(=O)(=O)c2ccc(Br)cc2O[C@@H]1CN(C)Cc1cccnc1	-	0	0	-	-	0
Cc1cccc2c1cnn2C(=O)CCC(=O)N1CCC(C)CC1	0	0	0	0	0	-
COc1cc(OC)cc(N(C(=O)CNC(=O)c2ccco2)C(C(=O)NCC2CCCO2)c2ccccc2)c1 (stereo not drawn)	0	0	52.0	0	0	0
Cc1ccccc1OCC(O)CN (stereo not drawn)	0	37.6	0	0	0	0
COC(=O)[C@H](C)N1C/C=C\COc2c(Cl)cc(Cl)cc2S1(=O)=O	0	0	0	0	0	0
CC1=C(C(=O)N(C)C)CC(CC(=O)NC2CCCC2)C(=O)N1Cc1ccc(F)cc1 (stereo not drawn)	-	0	0	-	-	0
CN(C)CCCN1C(=O)c2cccc3cccc(c23)C1=O	0	0	0	0	56	0
CCOC(=O)c1c(CSC(=N)N)n(-c2ccc(Br)cc2)c2cc(Br)c(OC(C)=O)cc12	-	0	0	-	-	0
CC(=O)N(C)c1ccc(NC(=O)Nc2ccc(C)c(C)c2)cc1	0	0	58	0	0	0
CS(=O)(=O)N1CCc2cc(-c3csc(NC(=O)Cc4cccs4)n3)ccc21	0	0	50	0	0	0
Cc1ccc(S(=O)(=O)NC(C)(C)CSc2nnc(Nc3ccccc3)s2)cc1	53	0	0	50	0	0
CCc1[nH]c(=O)c(C#N)c2c1CSC(C)(C)C2	0	-	-	0	0	-
Cc1ccccc1OCC(=O)Nc1nc2ccccc2[nH]1	0	0	0	0	0	0
Cc1csc2c(N3CCN(C(=S)Nc4ccc(F)cc4F)CC3)ncnc12	39	0	0	0	0	0
O=C(NCc1ccc(F)cc1)c1cc(-c2ccncc2)nc2ccccc12	0	0	0	0	0	0
CCC(=O)Nc1nc(CC(=O)Nc2ccccc2OC)cs1	0	0	0	0	0	0
S=C(NCCc1ccccc1)N1CCN(C23CC4CC(CC(C4)C2)C3)CC1	0	37.5	0	0	0	0
Cc1cc(C)nc(/N=C(\N)Nc2ccc(S(=O)(=O)Nc3nc(C)cc(C)n3)cc2)n1	0	-	-	0	0	-
Nc1nc2c(ncn2[C@@H]2O[C@H](C(=O)N[C@H](Cc3ccccc3)C(=O)NC3CCCCC3)[C@@H](O)[C@H]2O)c(=O)[nH]1	-	0	0	-	-	0
O=C(N/N=C/c1cccc(OC2CSC2)c1)c1ccccc1O	0	0	0	0	72	0
COc1ccc2nc(-c3ccccc3)cc(C(=O)OCC(=O)N3CCCCC3)c2c1	0	0	56.5	0	0	0
CNCCNC[C@H](Cc1cccc2ccccc12)NCCc1ccccc1	0	38	0	0	0	0
SMILES	CHO parental Ca	TAAR1 ag	TAAR1 antag	OX1R antag-1	OX1R antag-2	GalR3 antagonist
Cc1ccc(C)n1-c1nccc(-c2cccs2)n1	0	0	0	0	0	0
C=CCNC(=O)N1C2=NC(C(=O)OC)=C(C(=O)OC)[C@@H]3N(Cc4ccccc4)c4ccccc4[C@]23C[C@H]1C(=O)OC	0	0	0	0	0	0
CNC(=O)c1c(NC(=O)c2nc3ccccc3s2)sc2c1CCC2	0	-	-	0	44	-
O=C(CCN1C(=O)c2cccc3cccc(c23)C1=O)NCc1cccnc1	0	0	0	0	47	0
Clc1nc(Nc2ccc(N3CCOCC3)cc2)c2ccccc2n1	0	0	0	0	70	0
COCCOc1nc2c(c(=O)n(C)c(=O)n2C)n1Cc1cccc(OC)c1	44.8	0	0	0	0	0

From PubChem
